Non-standard residues stand in square brackets, D forms with d. Residues, ends and D or L forms follow the SMILES beside them.
How the values were obtained:
[1] = system: Ag7-restricted T cell response; conditions: cited from earlier work
[2] = system: NOD class II MHC molecule Ag7; assay: Competition for antigen presentation of HEL 8-29 to T cell hybridoma 2D12.1; type: cell-based, mouse (NOD); conditions: APC NOD splenocytes, 80 nM HEL 8-29, competitor up to 100 μM
Procedure, shortened: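 NOD splenocytes (2.5 × 10^5/well) served as APC. They were held 24 h with antigenic peptide and competitor in RPMI 1640 + 10% FCS, then irradiated at 2,000 rad and washed before 5 × 10^4 hybridoma cells were added. After 24 h, supernatant went onto 10^4 CTLL cells. IL-2 was measured by thymidine incorporation during the final 4 h of the 24-h CTLL culture.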

Ad = target: T1, Ad (Mus musculus, UniProt P01921+P04228); assay: Competition for antigen presentation of OVA 323-339 to hybridoma DO11.10; type: cell-based
T1 sequence (P01921 28-265): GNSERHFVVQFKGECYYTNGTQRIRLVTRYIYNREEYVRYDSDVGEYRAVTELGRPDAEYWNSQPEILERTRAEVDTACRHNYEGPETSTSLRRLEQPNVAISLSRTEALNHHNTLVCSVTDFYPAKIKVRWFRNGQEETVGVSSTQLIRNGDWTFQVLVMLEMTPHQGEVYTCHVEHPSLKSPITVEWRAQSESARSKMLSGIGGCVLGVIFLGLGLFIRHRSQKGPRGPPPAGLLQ
T1 sequence (P04228 24-256): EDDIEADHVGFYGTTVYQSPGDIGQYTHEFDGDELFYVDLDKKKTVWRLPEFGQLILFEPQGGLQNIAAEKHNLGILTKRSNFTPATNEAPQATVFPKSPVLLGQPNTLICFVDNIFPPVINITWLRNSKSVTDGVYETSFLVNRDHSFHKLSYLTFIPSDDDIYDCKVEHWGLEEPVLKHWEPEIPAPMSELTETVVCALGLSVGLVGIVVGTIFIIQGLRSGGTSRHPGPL
Procedure, shortened: (§1)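 LK cells (2.5 × 10^4/well) served as APC. They were preincubated 24 h with antigenic peptide plus competitor peptide in RPMI 1640 with 10% FCS, then irradiated (2,000 rad) and washed. Hybridoma cells (5 × 10^4/well) were added for 24 h. Supernatant was transferred to 10^4 CTLL cells, and IL-2 was read as thymidine uptake over the last 4 h of the 24-h CTLL culture.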

Ek = assay: Competition for antigen presentation of HEL 1-18 to hybridoma 2G7.1; type: cell-based, mouse; conditions: APC LK cells, 2 μM HEL 1-18, competitor up to 100 μM
Procedure, shortened: as §1

Ed = assay: Competition for antigen presentation of HEL 105-120 to hybridoma 1H11.3; type: cell-based, mouse; conditions: APC LK cells, 500 nM HEL 105-120, competitor up to 100 μM
Procedure, shortened: as §1

[3] = system: NOD mice, spontaneous autoimmune diabetes; assay: Prevention of spontaneous diabetes in female NOD mice, first experiment; type: in vivo, mouse (NOD)
Procedure, shortened: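 Female NOD mice from an SPF in-house colony were dosed from 3 wk of age with 500 nmol peptide in HBSS, i.p. and s.c. at multiple sites. The schedule was five times weekly for 3 wk, five times weekly for 3 wk more, then twice weekly to 22-23 wk. Arms: test peptide (18 mice), nonbinding control peptide (12), HBSS (18). Monitoring began at 10 wk; blood glucose ≥200 mg/dl counted as diabetic.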

NOD mice [4] = assay: Mortality and hypersensitivity during chronic treatment, first experiment; type: in vivo, mouse (NOD); conditions: after 10-18 wk of treatment; 500 nmol chronic
Procedure, shortened: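 Female NOD mice from 3 wk of age got 500 nmol test peptide in HBSS, i.p. and s.c. at multiple sites. Schedule: five times/week for 3 wk, five times/week for a further 3 wk, then twice weekly to 22-23 wk. Groups: 18 test-peptide, 12 nonblocking-peptide and 18 HBSS-only mice.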

[5] = Peptide-specific antibodies by ELISA in sera of chronically treated mice; type: in vivo, mouse (NOD); conditions: for peptide-specific IgG antibodies / peptide-specific IgM antibodies: ELISA, sera of chronically treated mice
Procedure, shortened: (§2)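 ELISA on sera of individual chronically peptide-treated NOD mice at several time points. Wells were coated with 250 ng peptide in PBS at 4°C overnight and blocked with 2% BSA, 37°C, 30 min. Diluted sera ran 1 h at 37°C, then phosphatase-conjugated anti-mouse Ig, IgG or IgM (1:500) 2 h at 37°C. p-Nitrophenyl phosphate (1 mg/ml) ran 45 min, read at OD 405. Uncoated-well background was subtracted from duplicate means.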

Ag7 = assay: Screening: binding to Ag7; type: cell-based, mouse (NOD); conditions: screening of peptide panel
NOD mice [6] = assay: Mortality and symptoms during chronic treatment, second experiment; type: in vivo, mouse (NOD)
Procedure, shortened: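 Female NOD mice received 500 nmol test peptide in HBSS, i.p. and s.c., from 3 wk of age for 20 wk. Thereafter peptide was co-injected with ketotifen 3 mg/kg […] (13 mice). Controls were ketotifen only (15) and HBSS only (15).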

[7] = Peptide-specific antibodies in mice of the Fig. 3 B experiment; type: in vivo, mouse (NOD); conditions: data not shown
Procedure, shortened: as §2

Molecule | Ag7-restricted T cell response of NOD mice [1] | effect on antigen presentation by Ag7 [2] | effect on antigen presentation by Ad (Ad; APC LK cells, 1 μM OVA 323-339, hybridoma DO11.10, competitor up to 100 μM) | effect on antigen presentation by Ek (Ek) | effect on antigen presentation by Ed (Ed) | plateau level of diabetic animals ([3]; by 22 wk of age, control groups (P2, 12 mice, or solvent)) | effect on spontaneous diabetes (summary) ([3]; chronic administration from 3 wk of age on, female NOD mice) | mortality (died/total) (NOD mice [4]) | peptide-specific IgG antibodies [5] | peptide-specific IgM antibodies [5] | fraction of mice nonresponders ([5]; chronic treatment) | binding to Ag7 (Ag7) | IC50 (Ad) | mortality (NOD mice [6]; P1 mixed with ketotifen (3 mg/kg) after 20 wk of treatment) | symptoms after adding ketotifen (NOD mice [6]; P1 mixed with ketotifen (3 mg/kg) after first signs of postinjection fatigue (20 wk of treatment)) | fraction of mice antibody negative ([5]; after 13 wk of treatment) | animals producing antibodies against the peptide [7]
sheep insuline: sheep insulin used as antigen in NOD mice | strong |  |  |  |  |  |  |  |  |  |  |  |  |  |  |  | 
KMKMVHAAHAKMKM [P2] |  | not that by As7 | inhibited antigen presentation | inhibited antigen presentation | not that by As7 and Ea | 60% | no effect on the disease | 1/12 | no IgG | exclusively of IgM isotype | Approximately half | fails to bind |  |  |  |  | 
CC(C)[C@H](NC(=O)[C@@H](NC(=O)[C@H](Cc1ccc(O)cc1)NC(=O)[C@@H](NC(=O)[C@H](N)Cc1ccc(O)cc1)[C@@H](C)O)[C@@H](C)O)C(=O)N[C@@H](Cc1c[nH]cn1)C(=O)N[C@@H](C)C(=O)N[C@@H](C)C(=O)N[C@@H](Cc1c[nH]cn1)C(=O)N[C@@H](C)C(=O)N[C@@H](Cc1ccc(O)cc1)C(=O)N[C@H](C(=O)N[C@@H](Cc1ccc(O)cc1)C(=O)N[C@@H](C(=O)O)[C@H](C)O)[C@@H](C)O [P1, yTYTVHAAHAYTYt] (H-[dY]TYTVHAAHAYTY[dT]-OH) |  |  |  |  |  |  |  | 6/18 | IgG | no IgM |  |  | ~20 µM | no mortality occurred | symptomless | Approximately half | 3 of 13 animals

— publication PMC2191014 (The Journal of Experimental Medicine, 1993)
